# Laboratory results from ChEMBL document CHEMBL1158731, “Anti-babesial and anti-plasmodial compounds from Phyllanthus niruri” (J Nat Prod, 2005).
# How the values were obtained:
# [1] = tested on: Babesia gibsoni; assay: Antibabesial activity against Babesia gibsoni in dog erythrocytes after 72 hrs; type: functional, organism-based
# [2] = tested on: Plasmodium falciparum; assay: Antiplasmodial activity against chloroquine-susceptible Plasmodium falciparum FCR3 in human erythrocytes after 24 hrs; type: functional, organism-based; conditions: FCR3, 24 h
# How it was run: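 P. falciparum FCR-3 kept in culture and synchronized with 5% D-sorbitol, then washed in RPMI 1640. Infected RBCs resuspended at 0.25-0.50% parasitemia in RPMI 1640 with 10% human serum, 25 mM Hepes, gentamicin and Na2CO3, then incubated with test solution at 37 °C under 5% CO2. Stopped once controls reached 20% schizonts. Schizonts counted on Giemsa smears; IC50 read from the inhibition-versus-concentration graph.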
# [3] = Cytotoxicity against dog RBC; type: cell-based, Canis lupus familiaris; conditions: erythrocyte
# [4] = Cytotoxicity against human RBC; type: cell-based; conditions: erythrocyte
SMILES,IC50 [1] [µg/mL],IC50 [2] [µg/mL],Activity [3],Activity [4]
CC[C@H](CC[C@@H](C)[C@H]1CC[C@H]2[C@@H]3CC=C4C[C@@H](O)CC[C@]4(C)[C@H]3CC[C@]12C)C(C)C [BETA-SITOSTEROL],61.6,32,Non-toxic,Non-toxic
CC(=O)NCC(=O)O.N=C(N)c1ccc(/N=N/Nc2ccc(C(=N)N)cc2)cc1 [DIMINAZEN ACETURATE],0.6,,,
O=C(O)c1cc(O)c(O)c(O)c1 [GALLIC ACID],13.4,14.8,Non-toxic,Non-toxic

# Continued, in another order:
IC50 [1] [µg/mL],IC50 [2] [µg/mL],SMILES,Activity [3],Activity [4]
4.7,1.4,O=C(O[C@H]1O[C@H](COC(=O)c2cc(O)c(O)c3oc(=O)c4cc(O)c(O)c(O)c4c23)[C@@H](O)[C@H](O)[C@H]1O)c1cc(O)c(O)c(O)c1,Non-toxic,Non-toxic
35.2,11,O=c1c(O[C@@H]2O[C@H](CO)[C@@H](O)[C@H](O)[C@H]2O[C@@H]2OC[C@@H](O)[C@H](O)[C@H]2O)c(-c2ccc(O)c(O)c2)oc2cc(O)cc(O)c12,Non-toxic,Non-toxic
7.5,4.6,O=C(O[C@@H]1O[C@H](CO)[C@@H](O)[C@H](O)[C@H]1O)c1cc(O)c(O)c(O)c1,Non-toxic,Non-toxic
